Screens from PubChem BioAssay.
In the library only some 2.3% were active in any assay of this set; here they are far more common.
STEP inh: STEP (human) phosphatase inhibition | P54829 | recombinant STEP, OMFP fluorogenic substrate, fluorescence | AID 588621 | actives 0.25% (n = 360,000) | inhibition, % at 20 µM;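 active = inhibition at 20 µM, scaled per plate between control wells, above about 37%, limit read from the data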;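 also: 0% = DMSO with enzyme and substrate and 100% = substrate only without enzyme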
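Also added – OMFP at 25 µM · Test system – STEP tyrosine phosphatase · Technique – FITC-channel fluorescence of OMFP product · Schedule – 20 min at room temperature, dark · Evaluation – control-normalized % inhibition with plate pattern correction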
LMPTP inh: LMPTP (human) inhibition. P24666. recombinant LMPTP-A, OMFP fluorogenic substrate, fluorescence intensity. inhibition, % at 20 µM. actives 0.22% (n = 360,000);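 active = compounds that cut the enzyme signal by at least half of the control window in the single-dose screen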;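 also: plate controls were DMSO wells with enzyme plus substrate for no effect and substrate without enzyme for full effect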
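Test system – LMPTP-A enzyme · Amount – LMPTP-A at 0.625 nM final in the reaction · Buffer or medium – Bis-Tris pH 6.0, DTT, detergent · Reagent – OMFP 400 µM · Doses – single 20 µM dose · Schedule – reaction 50 min, room temperature, dark · Detection – fluorescence intensity of OMFP turnover product · Evaluation – percent inhibition versus substrate-only and uninhibited controls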
SUMO1-SIM PPI: alters human SUMO1 binding to SIM partners; AID 602429; inhibition, % at 20 µM; P63165; actives 0.33% (n = 360,000); SUMO1 binding to a labelled peptide, TR-FRET, 1 h; in the data active = inhibition above about 37%
Rpn11 inh: blocks the human proteasome subunit Rpn11; O00487; human 26S proteasome, Ub4-pepOG fluorescence polarization; 20S core pre-blocked with epoxomicin; inhibition, % at 20 µM; actives 0.59% (n = 360,000);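 active = inhibition at 20 µM, scaled to each plate's controls, above about 33%, limit read from the data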
Scp-1 inhibitor: inhibitors of human Scp-1 phosphatase. Q9GZU7. inhibition, % at 20 µM. AID 493091. Recombinant Scp1, phosphopeptide, malachite green phosphate absorbance. actives 0.88% (n = 340,000);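 active = inhibition above about 50% at 20 µM, limit read from the data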;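 also: plate controls were DMSO wells with enzyme for no effect and wells lacking enzyme for full effect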
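System: truncated SCP-1 phosphatase (76-261aa); medium: Tris acetate buffer pH 5.5 with MgCl2 and Tween-20; incubation: 45 min room-temperature reaction, 5 min colour, 30 min stabiliser; compound: single 20 µM dose, 1% DMSO; reagent: Phosphorylated 17-residue peptide substrate; read-out: % inhibition at 20 µM; technique: colorimetric free-phosphate detection, absorbance 630 nm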
DNMT1 inh: inhibitors of human DNMT1; P26358; DNMT1 molecular beacon, Hinp1I cleavage, fluorescence; inhibition (reported as % activation of signal), % at 10 µM; actives 0.83% (n = 360,000); in the data active = inhibition above about 50%
Scp-1 conf: confirmation of human Scp-1 phosphatase inhibitors; shares compounds with Scp-1 inhibitor; recombinant SCP-1 catalytic domain, phosphate release, malachite green absorbance; inhibition, % at 20 µM; actives 61% (n = 2,500);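 also: plate controls were DMSO with enzyme for no effect and buffer wells lacking enzyme for full effect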
MG interference: counter-screen for Scp-1 inhibitors: colorimetric interference. 2,500 tested, under 10 active. shares compounds with Scp-1 inhibitor. Colorimetric interference counterscreen, malachite green absorbance 630 nm. apparent inhibition (interference), % at 20 µM;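 also: compounds added after enzyme reaction finished so only phosphate colour detection is probed; plate controls were DMSO wells with completed Scp-1 reaction for no effect and substrate wells lacking enzyme for full effect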
Scp-1 Tm shift: binds human Scp-1, shifting its melting temperature | actives 25% (n = 1,500) | shares compounds with Scp-1 inhibitor | AID 540329 | thermal shift relative to vanadate control, % at 40 µM | Recombinant SCP1, Sypro Orange thermal shift Tm;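 active = substances whose mean melting-temperature shift, as a percentage of the reference inhibitor's shift, reaches about 5.3%, limit read from the data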;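 also: 0% = Tm of DMSO wells and 100% = Tm with sodium orthovanadate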
* marks the source's active call; other numbers are inactive results; / = no result shown.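 The calls were made as follows, unless noted: active = inhibition of at least 30% at 20 µM; inactive = the rest.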

SMILES	STEP inh	LMPTP inh	SUMO1-SIM PPI	Rpn11 inh	Scp-1 inhibitor	DNMT1 inh	Scp-1 conf	MG interference	others
O=S(=O)(c1cccc2cnccc12)N1CCNCC1	-0.5	-0.9	-2.9	-7.5	59.5*	1.2	-16.3	-13.1
Cc1ccccc1C(=O)OCC(=O)NCc1ccco1	-1.0	0.0	1.0	-3.6	53.4*	9.2	18.0	-9.0
CCOC(=O)C1=C(C)NC(=O)NC1c1ccc(Br)o1 (stereo unspecified)	-3.1	-1.5	-0.9	-5.7	52.2*	16.6	-8.4	-12.8
COc1ccccc1-c1noc2ncnc(Nc3cccc(C)c3C)c12	4.7	-0.4	0.7	-5.9	-8.2	8.2	/	/
CSc1nnc(-c2ccncc2)n1/N=C/c1cn(-c2ccccc2)nc1-c1ccc(Cl)cc1	-2.4	2.1	8.1	-9.8	11.0	5.7	/	/
O=C(NNC(=O)c1ccc2ccccc2c1)c1ccc(Cl)c(Cl)c1	1.0	15.2	2.9	-10.5	63.8*	26.1	58.2*	-7.6	Scp-1 Tm shift=-23.2
Cc1cc(C(=O)O)ccc1-c1ccc(/C=C2\NC(=O)N(Cc3ccccc3Cl)C2=O)o1	2.1	2.9	18.7	2.3	64.9*	63.8*	74.6*	-0.2	Scp-1 Tm shift=9.3*
CC(C)(C)NC(=O)CN(C(=O)CNS(=O)(=O)c1ccc(Cl)cc1)c1ccc2c(c1)OCCO2	-3.0	0.3	-0.3	2.6	-4.8	-0.2	/	/
COc1ccc(Cl)cc1NS(=O)(=O)c1c(C)[nH]c(=O)[nH]c1=O	-0.8	-0.5	2.1	-4.7	-6.8	6.6	/	/
CCc1cccc(NC(=O)CCCCCC2NC(=O)NC2C)c1 (stereo unspecified)	-1.7	-1.5	1.7	-3.6	-7.4	1.1	-18.8	-15.6
CC(=O)Oc1ccc(/C=C(\NC(=O)c2ccco2)C(=O)NCc2ccccc2)cc1	-0.8	-0.5	-5.6	6.7	53.5*	-0.7	-6.2	-5.7
O=C(c1ccc(C(F)(F)F)cc1)C1CCCN(C(=O)CN2C(=O)CSC2=O)C1 (stereo unspecified)	-2.1	-1.3	-2.7	-3.7	-4.0	0.1	/	/
O=C(O)c1ccc2c(=O)n(-c3ccccc3)c(=S)[nH]c2c1	-1.3	-1.8	-3.4	12.0	79.0*	2.1	-9.3	-12.0
O=[N+]([O-])c1ccc(C(O)CN2CCN(c3ccccc3)CC2)cc1 (stereo unspecified)	-2.7	-1.1	-11.7	-8.7	-12.3	0.9	/	/
O=C(O)c1ccc2c(c1)SC1=NS(=O)(=O)CCN12	1.5	-1.0	-2.7	-6.1	-4.1	2.7	/	/
Cn1c(SCC(=O)Nc2ccc3[nH]c(=O)[nH]c3c2)nnc1-c1ccc(F)cc1	-0.7	0.9	9.7	-5.9	-10.6	6.5	/	/
COc1cc(/C=C2/C(=O)NN(c3ccc(C)c(Cl)c3)C2=O)cc([N+](=O)[O-])c1O	85.7*	2.1	-0.8	5.5	61.3*	39.3	73.7*	-14.8	Scp-1 Tm shift=568.6*
Cc1cc(Cl)c(S(=O)(=O)NC(C(=O)O)c2ccccc2)cc1OCC(N)=O (stereo unspecified)	2.2	-2.8	1.0	-5.0	68.8*	6.5	44.0*	-17.3	Scp-1 Tm shift=18.3*
COCOCCn1cc(CN2CCS(=O)(=O)N(Cc3ccc(-c4ccccc4)cc3)C(C(C)C)C2=O)nn1 (stereo unspecified)	-1.9	0.5	1.1	3.0	/	1.1	/	/
Cc1ccc(Nc2nc(N)nc(N)c2N=O)cc1Cl	/	23.6	-15.2	/	/	/	/	/
O=C(CCn1cnc(-c2ccccc2)c1-c1ccccc1)N/N=C/c1ccc(O)cc1	-3.0	-0.6	1.0	-5.1	-5.7	3.6	/	/
CCN(CC)S(=O)(=O)c1ccc(NC(=O)CC(NC(C)=O)c2ccccc2)cc1 (stereo unspecified)	-0.3	-0.6	-6.7	-3.1	-1.0	-1.4	/	/
C[C@H](CO)N1C[C@H](C)[C@@H](CN(C)Cc2ccc(Oc3ccccc3)cc2)Oc2c(NS(=O)(=O)c3cn(C)cn3)cccc2C1=O	0.2	-0.2	3.9	-2.2	50.1*	-8.9	-4.9	-9.8
CCCn1nc(NC(=O)COC)c2cc3cc(C)ccc3nc21	-1.1	-0.4	-11.4	0.2	62.2*	0.1	-10.5	-11.2
Oc1ccc(C[C@H]2CNC(=S)N2CC2CCCN2C[C@H](Cc2ccc(O)cc2)N2C[C@H](Cc3ccccc3)N(CC3CCCCC3)C2=S)cc1 (stereo partly specified)	0.2	6.0	3.1	-1.9	50.4*	-19.4	8.6	8.8
SMILES	STEP inh	LMPTP inh	SUMO1-SIM PPI	Rpn11 inh	Scp-1 inhibitor	DNMT1 inh	Scp-1 conf	MG interference	others
O=C(O)[C@H](O)[C@@H](O)C(=O)O	0.6	0.6	4.5	-6.7	20.3	-1.6	/	/
O=C1CC(=O)Nc2cc(S(=O)(=O)Nc3cccc(C(F)(F)F)c3)ccc2N1	-2.4	-0.8	6.7	-2.1	-4.7	5.6	-4.7	-7.3
CCC1N=C(SC)NC(C)=C1C(=O)c1ccccc1 (stereo unspecified)	-5.6	0.9	-4.3	4.0	96.1*	-0.4	-1.6	-12.9
Cc1ccc2nc(-c3ccc(N4C(=NC(=O)CCC(=O)O)SC5CS(=O)(=O)CC54)cc3)sc2c1 (stereo unspecified)	-0.4	2.3	9.1	15.1	51.3*	56.2*	55.3*	-13.1	Scp-1 Tm shift=-4.0
COc1cccc(/C=C/C(=O)c2c(O)cc(C)oc2=O)c1O	1.4	-1.0	11.1	1.3	-13.2	6.1	/	/
O=C(Nc1cccc(Cl)c1)c1cccc(Oc2ccc([N+](=O)[O-])cc2Cl)c1	-2.3	2.4	-2.7	7.1	-4.7	-8.1	/	/
Brc1ccc2ncc(Br)cc2c1	-2.6	-1.3	-5.6	-4.3	-6.3	2.2	/	/
Cc1ccc(/C=N/NC(=O)c2c[nH]c3ccccc23)s1	2.0	2.2	-10.3	-6.8	13.1	0.0	/	/
O=C1CCC(C(=O)N2CCSCC2)CN1Cc1cccc(C(F)(F)F)c1 (stereo unspecified)	-0.4	-0.4	-2.4	6.0	-7.2	-0.3	/	/
